High-throughput results from PubChem BioAssay.
STAT3 act: activators of IL-6 induced STAT3 signaling; activation (% of control), % at 5.6 µM; U3A cells, IL-6 STAT3-luciferase reporter, luminescence; 100% = signal with IL-6 EC80 alone; hit rate 0.91% among 190,000; AID 871;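 active = activation above the screen-wide mean of compound activation plus 3 SD, cut at about 130% in these data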
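Test system: Human STAT1-deficient U3A cells with stable STAT3-luciferase reporter | Also added: Interleukin-6, 33 ng/mL | Timing: Compound pre-incubation 1 h before IL-6, then 6 h stimulation at 37 °C | Technique: Luciferase reporter luminescence | Read-out: Percent of IL-6-only median luminescence | Benchmarks: IL-6-only wells as 100% reference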
STAT1 activator: increases IFN-gamma driven STAT1 reporter signal | NIH 3T3 STAT1-luciferase reporter, luminescence; 100% = IFN-gamma alone, no compound | activation (% of control), % at 5.5 µM | hit rate 2.6% among 200,000 | AID 932;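 active = activation above the screen-wide mean activation plus 3 SD, cut at about 130% in these data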
APP 5'UTR act: activates APP 5'UTR luciferase reporter. AID 1276. hit rate 1% among 190,000. SH-SY5Y APP 5'UTR luciferase reporter, luminescence; zero percent = DMSO vehicle wells. activation, % at 2 µM;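 active = activation above a set limit, based on mean plus 3 SD of controls, cut at about 140% in these data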
NF-kB expr up: compounds increasing NF-kB expression in human neuronal cells | NF-kB reporter expression; stronger effect = higher value | fold change at 12.5 µM | hit rate 1.6% among 190,000; in the data active = fold change above about 3.3
STAT3 inh: inhibitors of IL-6 induced STAT3 signaling; U3A cells, IL-6 STAT3-luciferase reporter, luminescence; host cell line lacks STAT1; inhibition, % at 5.5 µM; hit rate 0.89% among 190,000; AID 862;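 active = inhibition above the mean inhibition across all screened compounds plus 3 SD, cut at about 44% in these data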
STAT1 inh-1: STAT1 signaling inhibition. hit rate 0.35% among 200,000. AID 920. inhibition, % at 5.5 µM. NIH 3T3 STAT1-luciferase reporter, IFN-gamma, luminescence;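 active = inhibition above a set limit, the mean inhibition across all tested compounds plus 3 SD, cut at about 34% in these data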
STAT1 inh-2: confirmation of STAT1 signaling inhibitors; shares compounds with STAT1 inh-1; NIH 3T3 STAT1-luciferase reporter, IFN-gamma, luminescence; AID 1263; inhibition, % at 5.5 µM; hit rate 55% among 200;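 active = triplicate mean inhibition exceeding the hit cutoff computed for the primary STAT1 screen, cut at about 35% in these data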
NFkB inh: NF-kappaB inhibition in STAT1 inhibitor counter-screen. shares compounds with STAT1 inh-1. HEK293T NF-kB luciferase reporter, TNF-alpha induced, luminescence. inhibition, % at 5.7 µM. hit rate 30% among 200. AID 1303;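 active = inhibition above the mean of solvent-only control wells plus 3 SD of those wells, cut at about 15% in these data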
STAT3 inh 2: inhibits STAT3, counter-screen to STAT1 inhibitors; shares compounds with STAT1 inh-1; U3A cells, IL-6 STAT3 luciferase reporter, luminescence; cells lacking STAT1; inhibition, % at 5.7 µM; hit rate 20% among 200; AID 1310;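 active = inhibition above the mean of solvent-only control wells plus 3 SD, set per campaign, cut at about 25% in these data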
Each line names hits and unclear results; the compound was inactive in the other large screens (follow-up assays come after a bar, where shown). This is a sample that favours compounds with a hit; in the whole collection about 4.9% have one here.

O=C(NNC(=O)c1cccc(S(=O)(=O)N2CCc3ccccc32)c1)c1ccccc1	STAT1 inh-1 35 | STAT1 inh-2 36 | NFkB inh inactive | STAT3 inh 2 inactive
CS(=O)(=O)c1nc(-c2ccc(F)cc2)cc(C(F)(F)F)n1	STAT1 inh-1 45 | STAT1 inh-2 39 | NFkB inh inactive | STAT3 inh 2 inactive
CCCn1c(/N=C/c2ccccc2O)nc2ccccc21	none
COCCn1c(C)cc(C(=O)CSc2cc(C)c3ccccc3n2)c1C	none
O=C(C1CCC(CNS(=O)(=O)c2cccc3nsnc23)CC1)N1CCN(c2ccccn2)CC1 (stereo not drawn)	STAT1 inh-1 35 | STAT1 inh-2 inactive | NFkB inh inactive | STAT3 inh 2 inactive
O=C(c1ccco1)N1CCN(c2ccnc3cc(Cl)ccc23)CC1	STAT1 inh-1 35 | STAT1 inh-2 43 | NFkB inh 24 | STAT3 inh 2 inactive
COC(=O)CCS(=O)(=O)c1nc(-c2ccccc2)cc(C(F)(F)F)n1	STAT1 inh-1 38 | STAT1 inh-2 42 | NFkB inh inactive | STAT3 inh 2 inactive
Cc1sc(-c2ccncc2)nc1OC(=O)c1ccc(F)cc1F	STAT1 inh-1 51 | STAT1 inh-2 inactive | NFkB inh inactive | STAT3 inh 2 inactive
COC(=O)/C=C1/S/C(=N/N=C/c2ccc(N(C)C)cc2)NC1=O	none
Cc1ccc(NC(=O)C2=C(c3ccccc3)S(=O)(=O)CCS2(=O)=O)cc1	none
Cc1cccc(N(Cc2ccccc2)C(=O)CCl)c1	STAT1 inh-1 35 | STAT1 inh-2 inactive | NFkB inh inactive | STAT3 inh 2 29
CCOC(=O)CS(=O)(=O)c1nc(-c2ccc(F)cc2)cc(C(F)(F)F)n1	STAT1 inh-1 34 | STAT1 inh-2 46 | NFkB inh 22 | STAT3 inh 2 inactive
COc1cc(C#N)c(NC(=O)CN2CCC(C(N)=O)CC2)cc1OC	none
COc1ccc(CNC(=O)C(c2ccc(C)cc2)N(Cc2cccs2)C(=O)c2ccc3c(c2)OCCO3)cc1 (stereo not drawn)	STAT1 inh-1 38 | STAT1 inh-2 inactive | NFkB inh inactive | STAT3 inh 2 inactive
Cc1ccc(Cl)cc1NC(=S)N(CCCN1CCOCC1)Cc1ccco1	none
CCOC(=O)C1CCN(CC(=O)Nc2c(C(=O)OC)[nH]c3ccc(Cl)cc23)CC1	STAT1 inh-1 37 | STAT1 inh-2 inactive | NFkB inh inactive | STAT3 inh 2 29
COCCn1c(-c2ccccc2)csc1=Nc1cccnc1	none
COc1ccc(-c2cc(C(F)(F)F)nc(S(=O)(=O)CCCC(=O)Nc3cccnc3Cl)n2)cc1OC	STAT1 inh-1 44 | STAT1 inh-2 38 | NFkB inh inactive | STAT3 inh 2 inactive
COc1cc(/C=C/C(=O)OCC(=O)NC(=O)NC(C)C)cc(S(=O)(=O)N2CCc3ccccc32)c1OC	STAT1 inh-1 59 | STAT1 inh-2 46 | NFkB inh 18 | STAT3 inh 2 inactive
O=C(Nc1ccc(-c2ccccc2)cc1)c1ccco1	none
Cc1cc(NC(=O)CCCS(=O)(=O)c2nc(-c3cccs3)cc(C(F)(F)F)n2)no1	STAT1 inh-1 47 | STAT1 inh-2 48 | NFkB inh inactive | STAT3 inh 2 inactive
COC(=O)/C(=C/c1c[nH]c2ccccc12)NC(C)=O	none
O=S(=O)(NC1c2cccc3cccc(c23)C1N1CCNCC1)c1ccccc1 (stereo not drawn)	none
COCC(C)NC(=O)CCS(=O)(=O)c1nc(-c2ccc(OC)cc2)cc(C(F)(F)F)n1 (stereo not drawn)	STAT1 inh-1 43 | STAT1 inh-2 51 | NFkB inh inactive | STAT3 inh 2 inactive
COc1ccc(-n2c(SCc3cccnc3)nc3c(c2=O)SCC3)cc1OC	STAT1 inh-1 45 | STAT1 inh-2 35 | NFkB inh inactive | STAT3 inh 2 inactive
COc1ccc(NC(=O)C2CCN(c3cc(-c4ccccc4)nc4ncnn34)CC2)cc1OC	STAT1 inh-1 42 | STAT1 inh-2 53 | NFkB inh 19 | STAT3 inh 2 36
CN(C)c1ccc(/C=C/c2ccncc2)cc1	none
CC(C)Oc1ccc(C(=O)Nc2ccc(N3CCCC3)cc2)cc1	none
Cc1cccc(-n2cc(-c3ccccc3)c3c(N4CCOCC4)ncnc32)c1	STAT1 inh-1 38 | STAT1 inh-2 inactive | NFkB inh inactive | STAT3 inh 2 inactive
O=C(O)C(Cc1ccccc1)N=Cc1c(O)c2ccccc2oc1=O (stereo not drawn)	STAT1 inh-1 41 | STAT1 inh-2 inactive | NFkB inh inactive | STAT3 inh 2 inactive
CCOc1cc(/C=N/NC(=O)C(=O)NCCCOC(C)C)cc(Br)c1O	none
CCOC(=O)N1CCN(c2ncnc3c2[nH]c2ccc(OC)cc23)CC1	STAT1 inh-1 53 | STAT1 inh-2 44 | NFkB inh 21 | STAT3 inh 2 inactive
CCOC(=O)CCS(=O)(=O)c1nc(-c2ccccc2)cc(C(F)(F)F)n1	STAT1 inh-1 40 | STAT1 inh-2 45 | NFkB inh inactive | STAT3 inh 2 inactive
CC(=O)c1c(C)[nH]c(C(=O)CSc2nnc(C)s2)c1C	none
Cc1cccc(C(=O)OC(C)CN2CCOCC2)c1 (stereo not drawn)	none
Cc1nc2cc(NC(=O)Nc3ccc(N4CCOCC4)cc3)ccc2n1C	none
CC(NC(=O)C1(c2cccs2)CCOCC1)c1ccccc1 (stereo not drawn)	none
CCOC(=O)N1CCN(C(=O)c2ccc(-n3c(=S)[nH]c4ccccc4c3=O)cc2)CC1	STAT1 inh-1 60 | STAT1 inh-2 48 | NFkB inh inactive | STAT3 inh 2 inactive
CCOC(=O)N1CCN(C(=O)c2ccc3c(=O)n(-c4ccccc4F)c(=S)[nH]c3c2)CC1	STAT1 inh-1 40 | STAT1 inh-2 inactive | NFkB inh inactive | STAT3 inh 2 inactive
O=C(O)c1ccc(NCCC2=CCCCC2)c([N+](=O)[O-])c1	none
CCOC(=O)N1CCN(c2ncnc3c2[nH]c2ccc(F)cc23)CC1	STAT1 inh-1 54 | STAT1 inh-2 61 | NFkB inh 19 | STAT3 inh 2 37
O=[N+]([O-])c1ccc2c(c1)nc1n2CCCCC1	none
Cc1ccc(S(=O)(=O)N2CCN(C(=O)c3ccc([N+](=O)[O-])cc3)C2)cc1	none
